Converted amounts (≈) assume the structure as drawn. The source made the active and inactive calls.

Broadly, the MIC is the smallest concentration in the dilution series that meets the test's criterion for growth inhibition.

In assay [1] the test system is Staphylococcus aureus. The assay is described as follows: Antibacterial activity against Staphylococcus aureus TISTR 1466 by two-fold broth dilution method. Format: functional. Background: In broth dilution the organism is exposed to a series of concentrations in liquid medium.
The test system of assay [2] is Staphylococcus aureus. The assay can be described thus: Antibacterial activity against methicillin-resistant Staphylococcus aureus SK1 at >128 ug/mL by two-fold broth dilution method. Type of assay: functional, organism-based. A digest of the protocol: (§1)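 MRSA SK1 was tested in a panel with Gram-positive S. aureus TISTR 1466 and Gram-negative E. coli TISTR 780 and S. typhimurium TISTR 292. Values are in μg/mL.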

Assay [3] concerns Escherichia coli. The assay is described as follows: Antibacterial activity against Escherichia coli TISTR 780 by two-fold broth dilution method. Type of assay: functional.
In assay [4] the test system is Salmonella typhimurium. The assay can be described thus: Antibacterial activity against Salmonella typhimurium TISTR 292 by two-fold broth dilution method. Format: functional, Salmonella enterica subsp. enterica serovar Typhimurium.
Assay [5] deals with Staphylococcus aureus. The assay can be described thus: Antibacterial activity against methicillin-resistant Staphylococcus aureus SK1 by two-fold broth dilution method. Type of assay: functional. In outline: as §1
For assay [6], the system named is Staphylococcus aureus. The assay can be described thus: Antibacterial activity against Staphylococcus aureus TISTR 1466 at >128 ug/mL by two-fold broth dilution method. Format: functional, organism-based.

Turning to `C=C(C)CC[C@@H]1C[C@]23CC4C(C)(C)c5ccccc5C(=O)C45C(=O)[C@@](CC=C(C)C)(C[C@@]1(C)[C@]52O)C3=O` (relative stereo), the MIC in assay [1], in assay [3] and in assay [4] (Salmonella enterica) was 128 µg/mL (≈ 256 µM) each time. The MIC entry in assay [2] is “inactive”.
As to `C=CC(C)(C)c1c2c(c(O)c3c(=O)c4ccc(O)c(OC)c4oc13)C=CC(C)(C)O2`, the MIC in assay [1] came to 2 µg/mL (≈ 4.9 µM); in assay [3], 128 µg/mL (≈ 313 µM); in assay [4] (Salmonella enterica), 128 µg/mL (≈ 313 µM); in assay [5], 4 µg/mL (≈ 9.79 µM).
On to `C=CC(C)(C)c1c2c(c(O)c3c(=O)c4ccc(O)c(O)c4oc13)C=CC(C)(C)O2` [MACLURAXANTHONE], for which the MIC in assay [1] came out at 4 µg/mL (≈ 10.1 µM); in assay [3] it was 128 µg/mL (≈ 325 µM); in assay [5], 4 µg/mL (≈ 10.1 µM).
Consider `C=C(C)CC[C@@H]1C[C@]2(CC=C(C)C)C(=O)/C(=C(\O)c3ccccc3)C(=O)[C@]3(CC=C(C)C)C[C@@]1(C)O[C@@]32O` [XEROPHENONE A], for which the MIC entry in assay [1] is “inactive”. Moreover, the MIC in assay [3], in assay [4] (Salmonella enterica) and in assay [5] was 128 µg/mL (≈ 247 µM) each time.
As for `COc1c(CC=C(C)C)c(O)c2c(=O)c3ccc(O)c(OC)c3oc2c1CC=C(C)C` [DOITUNGGARCINONE C], the MIC in assay [1], in assay [3] and in assay [5] was 128 µg/mL (≈ 302 µM) in each case.
Turning to `CC(C)=CCc1c2c(c3oc4c(O)ccc(O)c4c(=O)c3c1O)C=CC(C)(C)O2` [MORUSIGNIN J], the MIC in assay [1] and in assay [3] was 128 µg/mL (≈ 325 µM) each time.
Turning to `CC(C)=CCc1c(O)c(CC=C(C)C)c2oc3c(O)ccc(O)c3c(=O)c2c1O` [GARTANIN], the MIC in assay [1], in assay [3] and in assay [4] (Salmonella enterica) was 128 µg/mL (≈ 323 µM) throughout. Further, in assay [2], the MIC result was “inactive”.
Turning to `COc1c(O)ccc2c(=O)c3c(O)c4c(c(CC=C(C)C)c3oc12)OC(C)(C)C=C4`, the MIC entry in assay [2] and in assay [6] was “inactive” in each case. Moreover, the MIC in assay [3] and in assay [4] (Salmonella enterica) was 128 µg/mL (≈ 313 µM) in each case.
As to GENTAMICIN, the results for the MIC in assay [3] and in assay [4] (Salmonella enterica subsp. enterica serovar Typhimurium) were 0.25 µg/mL and 0.125 µg/mL, respectively.
Take `C=C(C)CC[C@@H]1C[C@@]2(CC=C(C)C)C(=O)[C@]3(CC=C(C)C)C[C@@]1(C)C2(O)/C(=C(/O)c1ccccc1)C3=O` (relative stereo): the MIC came to 64 µg/mL (≈ 127 µM) in assay [1], 128 µg/mL (≈ 255 µM) in assay [3], 128 µg/mL (≈ 255 µM) in assay [4] (Salmonella enterica) and 64 µg/mL (≈ 127 µM) in assay [5].
In the case of `CN[C@H](CC(C)C)C(=O)N[C@H]1C(=O)N[C@@H](CC(N)=O)C(=O)N[C@H]2C(=O)N[C@H]3C(=O)N[C@H](C(=O)N[C@H](C(=O)O)c4cc(O)cc(O)c4-c4cc3ccc4O)[C@H](O)c3ccc(c(Cl)c3)Oc3cc2cc(c3O[C@@H]2O[C@H](CO)[C@@H](O)[C@H](O)[C@H]2O[C@H]2C[C@](C)(N)[C@H](O)[C@H](C)O2)Oc2ccc(cc2Cl)[C@H]1O` [VANCOMYCIN], in assay [1], inhibition of growth (MIC) required 0.25 µg/mL (≈ 0.173 µM).
`COc1c(CC=C(C)C)c(O)c2c(=O)c3ccc(O)c(O)c3oc2c1CC=C(C)C` [DULXANTHONE B]: the MIC in assay [1] was determined as 32 µg/mL (≈ 78 µM); in assay [3], 128 µg/mL (≈ 312 µM); in assay [4] (Salmonella enterica), 128 µg/mL (≈ 312 µM); in assay [5], 16 µg/mL (≈ 39 µM).

Values taken from ChEMBL document CHEMBL2146440, “Rearranged benzophenones and prenylated xanthones from Garcinia propinqua twigs” (2012).
